Hits are enriched below; roughly 27% of the tested compounds scored in any of these assays.
CYP2C9 activ: human CYP2C9 activators, primary screen, biochemical, luminescence; recombinant CYP2C9, luciferin-H conversion; stronger effect = higher value; factor 1 = untreated enzyme, 0 = blocked; activation factor at 5 µM; 96,000 compounds, 1.4% hits; AID 1024, 2008;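 active = activation factor of 2 or more for CYP2C9 at a 5 µM dose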;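 also: 0 = sulfaphenazole-blocked wells and 1 = vehicle-only wells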
CYP2C9 inhib: blockers of cytochrome P450 2C9 activity – biochemical, luminescence, ADME assay, primary screen; P11712; CYP2C9 Supersomes, luciferin-H conversion; inhibition, % at 5 µM; 96,000 compounds, 20% hits;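 active = blocking of liver enzyme CYP2C9 beyond about 50% at 5 µM, limit read from the data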
Cav3 T inh: Cav3.2 calcium influx blockers – cell-based, Fluo-4 calcium fluorescence, FDSS, MLSMR library, primary screen. Voltage-dependent T-type calcium channel subunit alpha-1H (Homo sapiens), O95180. Cav3.2-expressing cells; stronger effect = lower value. B-score at 10 µM. 100,000 compounds, 4% hits;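 active = single-dose well whose peak fluorescence ratio is a statistical outlier from its plate by either plate-standardised score or position-corrected B-score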
CYP2C19 inh: blockers of cytochrome P450 2C19 activity – biochemical, luminescence, ADME assay, primary screen. 96,000 compounds, 21% hits. CYP2C19 Supersomes, luciferin-H EGE luminescence, 30 min. P33261. inhibition, % at 5 µM;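 active = CYP2C19 inhibition above a set limit at 5 µM in the primary screen, cut at about 50% in these data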;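 also: plate controls were negative control wells for no effect and 2.5 mM tranylcypromine positive control for full effect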
HIV Rev-RRE inh: HIV-1 Rev-RRE binding inhibitors, primary screen, biochemical, FRET, protein-RNA interaction; P05866; Rev peptide-RRE RNA binding; inhibition, % at 8 µM; 97,000 compounds, 0.79% hits;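 active = inhibition above the screen-wide mean plus 3 SD, cut at about 35% in these data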;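 also: 0% = median DMSO wells and 100% = median Neomycin B control wells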
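Material: labelled RRE RNA duplex and labelled Rev peptide / Buffer or medium: HEPES pH 7.5 salt buffer with EDTA / Compound dosing: single point, 8 µM final nominal compound concentration / Benchmarks: DMSO low control, neomycin B high control / Timing: 5 min preincubation and 15 min binding, 25 °C / Technique: FRET fluorescence readout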
CYP2C19 activ: human CYP2C19 activators, primary screen, biochemical, luminescence. AID 1025, 2008. activation factor at 5 µM. Cytochrome P450 2C19 (Homo sapiens), P33261. recombinant CYP2C19, luciferin-H EGE luminescence; stronger effect = higher value; 0 = fully inhibited enzyme, 1 = untreated enzyme. 96,000 tested, under 10 active;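 active = activation factor of at least 2 at 5 µM in the primary screen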;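 also: 0 = wells with 2.5 mM tranylcypromine and 1 = vehicle-only wells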
* hit, by the source's call; . = no result shown.

SMILES	CYP2C9 activ	CYP2C9 inhib	Cav3 T inh	CYP2C19 inh	HIV Rev-RRE inh	CYP2C19 activ
C=CCSC1=C(C#N)C(c2ccc(OCC)cc2)CC(=O)N1 (configuration not stated)	0.4	65*	1.4	82*	6	0.2
O=[N+]([O-])c1cc(S(=O)(=O)C(F)(F)F)ccc1Sc1nc2ccccc2s1	0.5	51*	0.52	63*	18	0.4
COc1ccc(CCN2C(=O)c3[nH]nc(-c4ccccc4O)c3C2c2cccc(Cl)c2)cc1 (configuration not stated)	0.4	62*	-2.1	35	5	0.7
O=C(NC1CCCCC1)NC1CC2CCCC(C1)N2C1CCCC1 (configuration not stated)	.	.	-1.6	.	8	.
COc1cccc([C@@H]2Oc3ccc(Br)cc3C(=O)[C@H]2OC(=O)NC2CCCC2)c1	.	.	-1.1	.	.	.
COCCNC(=O)c1ccccc1NC(=O)c1ccc(OC)c(OC)c1	0.7	33	0.14	3	.	1
N#Cc1cc(C(=O)c2cc(Br)ccc2O)cn(C2CCCCC2)c1=O	1.1	-13	1	-13	17	1.1
Cc1sc(NC(=O)c2ccccc2)c(C(=O)NC(C)C)c1C	0.5	53*	0.37	5	8	0.9
S=c1[nH]nc(-c2ccncc2)n1Cc1ccccc1	0.7	31	0.48	-6	4	1.1
CCC(c1nnnn1CCC(C)C)N1CCC(C(N)=O)CC1 (configuration not stated)	1.1	-7	0.92	-18	4	1.2
COc1ccc(S(=O)(=O)NCC(=O)N(CC(=O)NCC2CCCO2)c2c(C)cccc2C)cc1 (configuration not stated)	0.3	68*	0.0018	20	4	0.8
COc1ccc(NC(=S)Nc2nc(CC(=O)Nc3ccccc3OC)cs2)cc1	0.7	28	-0.18	6	7	0.9
Cc1cc(C)nc(NC(=NCCc2c[nH]c3ccccc23)NC(=O)c2ccco2)n1	0	99*	0.11	96*	-2	0
O=C(NCCc1ccccc1)c1nc2c(nnn2Cc2ccccc2Cl)c(=O)[nH]1	.	.	-3.6	.	-2	.
CN(c1ccc(OCC(=O)Nc2ccc3[nH]c(=O)[nH]c3c2)cc1)S(=O)(=O)c1ccc(Cl)cc1	0.4	62*	-0.017	27	5	0.7
N#Cc1nc(-c2ccc(OCc3ccccc3)cc2)oc1NCc1cccnc1	0.8	22	-0.0026	10	3	0.9
CC(C)C(NC(=O)c1ccccc1)c1nnc(SCC(=O)Nc2nccs2)n1C (configuration not stated)	0.9	9	-0.028	2	-5	1
OCn1ncn(-c2ccccc2)c1=S	0.9	8	.	11	-3	0.9
CCOC(=O)CSc1nc(N)c(C#N)c(-c2ccc(OCC)cc2)c1C#N	0.5	46	-0.22	28	4	0.7
COc1cccc(CN(C(=O)c2ccco2)C(C(=O)NC2CCCC2)c2cccnc2)c1 (configuration not stated)	0.9	12	-0.55	23	-1	0.8
Cc1ccc(S(=O)(=O)c2c(N)n(NC(=O)c3ccco3)c3nc4ccccc4nc23)cc1	0.9	8	-5.5*	44	9	0.6
Clc1ccccc1/C=N/c1cc(-c2ccccc2)nn1-c1ccccc1	1	-4	-1.2	-8	7	1.1
COC(=O)C1CCN(C(=O)C2CCCCC2)CC1	0.8	22	-0.037	66*	9	0.3
CCn1c(=O)c2cc(S(=O)(=O)NCc3ccccc3)ccc2n(CC)c1=O	0.9	13	0.21	16	11	0.8
CCOc1ccc(-n2c(SCC(=O)Nc3ccc(OC)cc3OC)nc3c(c2=O)SCC3)cc1	0.6	44	0.79	39	6	0.6
SMILES	CYP2C9 activ	CYP2C9 inhib	Cav3 T inh	CYP2C19 inh	HIV Rev-RRE inh	CYP2C19 activ
O=C(CSc1ncnc2nc[nH]c12)N1CCN(c2ccc(Cl)cc2)CC1	1	3	1.6	11	8	0.9
Cc1ccc(S(=O)(=O)N2CCC(C(=O)OC(C)C(=O)NCc3ccc4c(c3)OCO4)CC2)cc1 (configuration not stated)	1.4	-44	-1.1	73*	-3	0.3
CC1(C)OC(=O)C(=CNCC(=O)NCC(=O)O)C(=O)O1	0.8	18	0.4	19	2	0.8
COc1cc(/C=N/n2cnnc2)ccc1OCc1ccccc1	0.3	68*	0.25	70*	2	0.3
COc1ccc(-c2nc(CN3CCC(C(=O)N4CCc5ccccc54)CC3)c(C)o2)cc1OC	0.7	30	-4.1	13	13	0.9
Cc1[nH]c(=O)[nH]c(=O)c1S(=O)(=O)N1CCCC(C(=O)N2CCN(c3ccccc3Cl)CC2)C1 (configuration not stated)	0.9	10	1.1	9	5	0.9
CCCc1cc(=O)[nH]c(SCc2ccccc2Cl)n1	0.3	72*	-3.2	50*	10	0.5
CCOC(=O)c1sc(SCC(=O)Nc2ccc(N(C)C)cc2)nc1N	0.4	57*	0.23	69*	0	0.3
Cc1ccc(S(=O)(=O)N2CCCC(C(=O)NCCC3=CCCCC3)C2)cc1 (configuration not stated)	0.9	13	-0.058	11	6	0.9
CCCSC1=C(C#N)C(c2cccs2)C(C(=O)Nc2ccccc2)=C(C)N1 (configuration not stated)	.	.	-2.7*	.	9	.
CCOC(=O)C1CCN(C(=O)c2oc3ccc(S(=O)(=O)N4CC(C)CC(C)C4)cc3c2C)CC1 (configuration not stated)	0.7	35	-5.9*	35	6	0.7
CC1=CCC(C(=O)N/N=C/c2cccs2)C(c2ccc(F)cc2)C1 (configuration not stated)	0.6	44	-5.3*	39	7	0.6
COc1ccc(CC(=O)Nc2cccc(C(=O)O)c2C)cc1	1.2	-16	0.11	0	0	1
CCCCNC(=O)c1onc(CSc2cc(C)ccc2C)c1C(=O)O	0.2	78*	-2	10	5	0.9
CC(C)Oc1ccc(CNC(=O)CC(c2ccccc2)c2cc(Cl)ccc2O)cc1 (configuration not stated)	0	96*	-3.5*	87*	6	0.1
CCOC(=O)C1=C(C)N=c2s/c(=C3\C(=O)Nc4ccccc43)c(=O)n2C1c1ccc2c(c1)OCO2 (configuration not stated)	0.4	59*	.	11	2	0.9
COc1ccc2nc(NS(=O)(=O)c3ccc(NC(C)=O)cc3)sc2c1	0.7	30	-0.13	-12	.	1.1
O=C(CSc1ncn[nH]1)Nc1ccc(Cl)c(Cl)c1	0.7	27	-0.0068	63*	9	0.4
O=C(c1ccccc1)N(c1ccccc1)C1C=CS(=O)(=O)C1 (configuration not stated)	0.8	17	-0.35	25	6	0.7
Cc1ccc(C(Sc2ccccc2)C(Cn2cncn2)C(=O)c2ccccc2)cc1 (configuration not stated)	0.4	63*	0.74	92*	5	0.1
Cn1c(=O)c2c(nc(CN3CCN(C(=O)c4ccco4)CC3)n2Cc2ccccc2F)n(C)c1=O	0.9	8	1.6	2	4	1
Cc1cc(=O)oc(C)c1C(=O)N1CCc2c([nH]c3ccccc23)C1C(C)C (configuration not stated)	0.8	19	0.0088	50*	-2	0.5
CSc1nc2nc3c(cn2n1)C(=O)CC(c1ccccc1)C3 (configuration not stated)	0.5	50	-0.22	51*	14	0.5
